In ChEMBL document CHEMBL4342456, “Preventing Morphine-Seeking Behavior through the Re-Engineering of Vincamine's Biological Activity” (J Med Chem, 2020):
pIC50: −log10 of the molar value. Calls of active or inactive are those of the source. No cut-off for these calls is given here.

How the values were obtained:
[1] = target: C-C chemokine receptor type 8 (Homo sapiens, UniProt P51685); experiment: Antagonist activity at human CCR8 expressed in CHOK1 cells assessed as inhibition in CCL1-induced beta-arrestin 2 recruitment at 20 uM incubated for 30 mins followed by CCL1 addition and measured after 90 or 180 mins by pathhunter beta-arrestin assay relative to control; format: cell-based
Summary of the method: (§1)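 PathHunter beta-arrestin recruitment, antagonist mode, run at DiscoverX. Cells seeded and held at 37 °C, then preincubated with test sample for 30 min at 37 °C or room temperature (1% vehicle). Agonist then added at EC80 for 90 or 180 min. IC50 comes from concentration–response runs in the same format.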

[2] = target: T1, Glucose-dependent insulinotropic receptor (Homo sapiens) (UniProt Q8TDV5); experiment: Antagonist activity at human GPR119 assessed as inhibition in oleoylethanolamide-induced beta-arrestin 2 recruitment at 20 uM incubated for 30 mins followed by oleoylethanolamide addition and measured after 90 or 180 mins by pathhunter beta-arrestin assay relative to control; summary of the method: as §1
T1 sequence (whole entry): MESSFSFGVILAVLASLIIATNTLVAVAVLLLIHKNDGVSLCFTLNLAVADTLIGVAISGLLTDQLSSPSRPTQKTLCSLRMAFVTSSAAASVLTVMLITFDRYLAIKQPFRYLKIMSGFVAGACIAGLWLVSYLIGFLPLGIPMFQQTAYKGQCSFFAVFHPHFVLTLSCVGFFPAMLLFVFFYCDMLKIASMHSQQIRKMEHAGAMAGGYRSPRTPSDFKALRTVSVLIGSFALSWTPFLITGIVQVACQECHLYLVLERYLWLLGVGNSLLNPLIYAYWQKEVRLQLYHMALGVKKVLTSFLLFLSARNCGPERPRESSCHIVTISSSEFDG

[3] = target: T2, Orexin receptor type 2 (Homo sapiens) (UniProt O43614); experiment: Antagonist activity at human Gq-coupled HCRTR2 expressed in CHOK1 cells assessed as inhibition in Orexin A-induced beta-arrestin 2 recruitment at 20 uM incubated for 30 mins followed by Orexin A addition and measured after 90 or 180 mins by pathhunter beta-arrestin assay relative to control; format: cell-based; summary of the method: as §1
T2 sequence (whole entry): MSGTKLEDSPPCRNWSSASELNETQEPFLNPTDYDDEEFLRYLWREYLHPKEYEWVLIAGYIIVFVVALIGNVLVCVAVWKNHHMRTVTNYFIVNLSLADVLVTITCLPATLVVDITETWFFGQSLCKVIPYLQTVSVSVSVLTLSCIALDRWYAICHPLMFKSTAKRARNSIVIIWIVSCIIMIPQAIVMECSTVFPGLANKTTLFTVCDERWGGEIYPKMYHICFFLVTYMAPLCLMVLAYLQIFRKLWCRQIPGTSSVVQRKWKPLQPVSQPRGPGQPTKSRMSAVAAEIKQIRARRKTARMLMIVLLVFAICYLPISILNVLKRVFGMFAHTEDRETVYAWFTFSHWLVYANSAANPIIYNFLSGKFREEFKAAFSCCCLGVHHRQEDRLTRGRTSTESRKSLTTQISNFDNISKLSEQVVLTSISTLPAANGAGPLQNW

Orexin receptor type 2 = target: T3, Orexin receptor type 2 (Homo sapiens, UniProt O43614); experiment: Antagonist activity at human Gq-coupled HCRTR2 expressed in CHOK1 cells assessed as inhibition in Orexin A-induced beta-arrestin 2 recruitment incubated for 30 mins followed by Orexin A addition and measured after 90 or 180 mins by pathhunter beta-arrestin assay; format: cell-based
T3 sequence (O43614 whole entry): T2 sequence (whole entry)
Summary of the method: as §1, with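 “min. […]” for “min.”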

[4] = target: T4, Muscarinic acetylcholine receptor M4 (Homo sapiens, UniProt P08173); experiment: Antagonist activity at human Gs/Gi/o-coupled CHRM4 expressed in CHOK1 cells assessed as inhibition in acetylcholine-induced beta-arrestin 2 recruitment incubated for 30 mins followed by acetylcholine addition and measured after 90 or 180 mins by pathhunter beta-arrestin assay; format: cell-based
T4 sequence (P08173 whole entry): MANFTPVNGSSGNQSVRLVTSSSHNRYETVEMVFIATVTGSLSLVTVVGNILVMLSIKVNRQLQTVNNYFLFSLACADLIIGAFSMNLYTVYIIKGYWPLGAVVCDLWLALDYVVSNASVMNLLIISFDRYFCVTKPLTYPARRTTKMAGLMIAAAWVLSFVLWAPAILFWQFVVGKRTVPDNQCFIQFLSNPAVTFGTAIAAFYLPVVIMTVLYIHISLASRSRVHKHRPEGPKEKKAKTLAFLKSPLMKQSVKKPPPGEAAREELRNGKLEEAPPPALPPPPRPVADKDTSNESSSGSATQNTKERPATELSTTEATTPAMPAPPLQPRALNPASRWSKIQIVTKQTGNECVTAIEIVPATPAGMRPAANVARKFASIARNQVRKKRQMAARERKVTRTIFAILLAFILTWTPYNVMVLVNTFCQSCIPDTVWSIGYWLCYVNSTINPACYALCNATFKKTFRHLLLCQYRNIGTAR
Summary of the method: as §1, with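 “min. […]” for “min.”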

[5] = Stability of compound in pH 4.88 HCl aqueous solution assessed as parent compound remaining at 0.026 mmol measured after 24 hrs; format: physicochemical; conditions: read-out: Stability
Summary of the method: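 Acid stability: compound held 24 h at 37 °C in acidic aqueous media at pH 2.0 or pH 4.88. Percent recovery of parent compound was measured.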

Mus musculus = experiment: Suppression of drug-induced cocaine-seeking behavior in C57BL/6J mouse assessed as reduction in morphine-conditioned place preference at 60 nmol, icv administered 20 mins prior to behavioral morphine addition measured twice weekly for 7 weeks; format: functional, organism-based; conditions: in the assay text read “morphine-seeking” for “cocaine-seeking”
Summary of the method: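 Male C57BL/6J mice, 7–11 weeks, 20–33 g. Three-compartment counterbalanced place conditioning. Test agent given i.c.v. in 10% Solutol HS 15/90% saline, 20 min before morphine (10 mg/kg i.p., in 0.9% saline). Mice then confined 40 min in the paired outer chamber. Saline i.p. conditioning in the opposite chamber followed 4 h later. Preference was scored in a 30 min automated test. n = 16–30/group; two-way ANOVA with Tukey post hoc.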

[6] = Toxicity in C57BL/6J mouse assessed as induction of behavioral changes at 60 nmol, icv; conditions: in vivo, icv_or_intrathecal

Sequence of C-C chemokine receptor type 8 (P51685 whole entry): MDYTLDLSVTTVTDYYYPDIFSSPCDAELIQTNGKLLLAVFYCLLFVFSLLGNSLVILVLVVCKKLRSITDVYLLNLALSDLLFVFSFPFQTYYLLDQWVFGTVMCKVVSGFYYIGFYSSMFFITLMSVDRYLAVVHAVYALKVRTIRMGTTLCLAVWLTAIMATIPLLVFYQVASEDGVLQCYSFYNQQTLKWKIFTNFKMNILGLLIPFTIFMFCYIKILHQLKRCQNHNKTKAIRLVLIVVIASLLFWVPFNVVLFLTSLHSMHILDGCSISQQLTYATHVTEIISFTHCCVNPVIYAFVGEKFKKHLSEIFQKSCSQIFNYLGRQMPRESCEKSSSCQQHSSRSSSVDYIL

inhibition [1]: 59%
inhibition [2]: 30%
inhibition [3]: 80%
pIC50 (Orexin receptor type 2): 5.65
pIC50 [4]: 4.90
remaining at 24 h, 0.026 mmol [5]: 99.2%
Compound: CC[C@@]12CCCN3CCc4c([nH]c5ccccc45)[C@]31N(Cc1cn(Cc3ccccc3)nn1)C(=O)C2
Activity (Mus musculus): Active
Activity [6]: Non-Toxic
